Assay results taken from PubChem BioAssay.
Records with an inconclusive call do not appear.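 Rule for the calls, unless noted: active = viability increase at or above a cutoff of the median across tested compounds plus 3 SD (cut at about 8.5% in these data, passing the limit was not always enough); inconclusive = some gains above the cutoff, reason not given; inactive = the rest.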

Tests used:
[1] = S. cerevisiae growth inhibition in permissive medium (OD615), pilot counter-assay for S. cerevisiae lifespan shortening project, permissive growth control (AID 705;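 active = growth inhibition above 25% in both replicates, a cutoff set 3 SD above the mean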); settings: OD615, 24 h, at 10 µM, active compounds read high
Method in brief: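 System: Engineered DeaD yeast | Buffer or medium: SC raffinose/galactose permissive medium | Incubation: Cells pre-grown 4 h, then 24 h compound exposure, 30 °C humidified | Measured by: Absorbance (optical density) at 615 nm | Read-out: Reduction in yeast growth (OD615)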

[2] = S. cerevisiae growth inhibition in restrictive medium, OD615, pilot screen, restrictive growth control, yeast lifespan reduction project (AID 706;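 active = growth inhibition above a set limit, 3 SD over mean compound inhibition, in both replicates, cut at about 43% in these data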;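 note: modified DeaD lifespan yeast strain shifted to restrictive glucose medium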); settings: OD615, 48 h, at 10 µM, active compounds read high
Method in brief: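 Material: modified S. cerevisiae; Medium: glucose-based CSMM-D restrictive medium; Compound dosing: one concentration, 10 µM final, 0.25% DMSO; Incubation: 48 h compound exposure at 30 °C; Measured by: OD615.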

[3] = doxorubicin toxicity protection in MRP-1 cells – H69AR cells, CellTiter-Glo, duplicate, MRP-1 activator project, pilot screen (AID 807); settings: H69AR viability with doxorubicin, CellTiter-Glo luminescence; at 10 µM; active compounds read high;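 note: compound pretreatment 18-22 h then 72 h combined with doxorubicin; 0% = doxorubicin alone and 100% = vehicle without doxorubicin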
[4] = viability of HCT116 without oncogenic beta-catenin – human colon tumor cells, pilot screen (AID 823;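 active = cell viability at or below a set limit in both duplicate runs, the limit being the all-compound median minus 4 SD, cut at about 23% in these data, passing the limit was not always enough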;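 note: 0% = wells killed by 20 µM Hyamine and 100% = untreated DMSO cell wells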); settings: HCT116 beta-catenin knockout viability, CellTiter-Glo, 60 h; at 10 µM; active compounds read low
[5] = viability of PTEN-null HCT116 cells – cell-based, HCT116 clonal line, CellTiter-Glo, pilot screen (AID 824;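 active = viability at or below 27.92% in each of two runs, the all-compound median minus 4 SD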;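 note: 0% = 20 µM Hyamine control and 100% = vehicle cell control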); settings: HCT116 PTEN-deleted viability, 60 h, at 10 µM, active compounds read low
[6] = RAM pathway blockade in budding yeast – dse1pr::URA3 reporter, 5-FOA selection, pilot screen (AID 869;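 active = inhibition over a set limit, the all-compound mean plus 3 SD, in both replicate runs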;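 note: 0% = DMSO wells with no growth and 100% = 10 µM 1-NA-PP1 with full growth; RAM network block rescues cells from 5-FOA so hits raise OD615 growth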); settings: S. cerevisiae dse1pr::URA3 5-FOA growth, OD615, 2 d; at 10 µM; active compounds read high; strain carries analog-sensitive mutant Cbk1 kinase
[7] = RAM signaling pathway blockade in yeast – S. cerevisiae, Pdr1DBD-CYC8 efflux-inhibited sensitized strain, primary screen (AID 1298;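 active = RAM network inhibition above 8.4% in each of two replicates, 3 SD over the compound average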;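 note: 0% = DMSO untreated cells without growth and 100% = 10 µM 1-NA-PP1 full growth; higher means more yeast growth rescued from 5-FOA killing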); settings: S. cerevisiae cbk1-as DSE1-URA3 strain, 5-FOA growth OD615, 2 d; at 50 µM; active compounds read high

O=C(CSc1ncnc2c1oc1ccccc12)NC1CCCCC1
inactive: growth inhibition [1] -5.42% | growth inhibition [2] 3.17% | viability increase [3] -0.15% | viability [4] 95% | viability [5] 85.3% | inhibition [6] 1.92% | RAM network inhibition [7] 4.21%

CCn1c2ccccc2c2cc(NC(=O)C3CCN(S(=O)(=O)c4cccs4)CC3)ccc21
inactive: growth inhibition [1] -8.9% | growth inhibition [2] -16.2% | viability increase [3] -5.99% | viability [4] 59.3% | viability [5] 66.2% | inhibition [6] 0.19% | RAM network inhibition [7] 4.66%

COCCNS(=O)(=O)c1cccc2cccnc12
inactive: growth inhibition [1] -1.37% | growth inhibition [2] 12.8% | viability increase [3] -1.69% | viability [4] 97.8% | viability [5] 92.2% | inhibition [6] 2.52% | RAM network inhibition [7] 2.27%

O=C(CN1CCN(C2CCCCC2)CC1)Nc1ccccc1N1CCCCC1
inactive: growth inhibition [1] -12.3% | growth inhibition [2] -31.2% | viability increase [3] -4.35% | viability [4] 71.5% | viability [5] 77.7% | inhibition [6] 0.16% | RAM network inhibition [7] 5.95%

COc1ccc(-n2c(SCC(=O)Nc3ccccc3)nc3c(c2=O)SCC3)cc1
inactive: growth inhibition [1] -1.34% | growth inhibition [2] 0.23% | viability increase [3] 3.8% | viability [4] 101% | viability [5] 96% | inhibition [6] 0.755% | RAM network inhibition [7] 9.27%

CCOC(=O)c1cc(NC(=O)NCc2ccco2)c(C)nc1C
inactive: growth inhibition [1] -7.98% | growth inhibition [2] -25.8% | viability increase [3] -3.46% | viability [4] 105% | viability [5] 99.3% | inhibition [6] 1.57% | RAM network inhibition [7] 4.38%

COc1cc2c(c(O)c1OC)C(=O)C(OC)CCC2 (configuration not stated)
inactive: growth inhibition [1] 0.06% | growth inhibition [2] -2.16% | viability increase [3] -0.47% | viability [4] 97% | viability [5] 93.7% | inhibition [6] 0.275% | RAM network inhibition [7] -0.62%

Cc1c(NC(=O)C2CCN(S(=O)(=O)c3ccccc3)CC2)c(=O)n(-c2ccccc2)n1C
inactive: growth inhibition [1] -3.65% | growth inhibition [2] -4.28% | viability increase [3] -2.25% | viability [4] 96.5% | viability [5] 88.8% | inhibition [6] 1.45% | RAM network inhibition [7] 6.15%

CCOC(=O)N1CCN(C(=O)c2ccccc2Oc2ccccc2)CC1
inactive: growth inhibition [1] -5.57% | growth inhibition [2] 0.11% | viability increase [3] -1.94% | viability [4] 91% | viability [5] 93.3% | inhibition [6] -0.56% | RAM network inhibition [7] 0.52%

Cn1c(C(=O)N2CCN(c3ccccc3F)CC2)cc2c(=O)n(C)c3ccccc3c21
inactive: growth inhibition [1] -2.8% | growth inhibition [2] -4.68% | viability increase [3] -2.61% | viability [4] 100% | viability [5] 98.6% | inhibition [6] 2.54% | RAM network inhibition [7] 1.59%

O=C1c2ccccc2C(=O)N1CCC(=O)N1CCCc2ccccc21
inactive: growth inhibition [1] -19.9% | growth inhibition [2] -13.7% | viability increase [3] -0.26% | viability [4] 93.8% | viability [5] 96.8% | inhibition [6] 2.32% | RAM network inhibition [7] 7.36%

O=c1cc(CSc2nnc(-c3ccccc3)o2)c2ccccc2[nH]1
inactive: growth inhibition [1] -4.87% | growth inhibition [2] -3.43% | viability increase [3] 0.91% | viability [4] 99.2% | viability [5] 102% | inhibition [6] 2.32% | RAM network inhibition [7] 6.08%

COc1cccc(C2CC(c3ccccc3C)n3nc(N)nc3N2)c1 (configuration not stated)
inactive: growth inhibition [1] -7.81% | growth inhibition [2] 7.97% | viability increase [3] -2.32% | viability [4] 107% | viability [5] 86.5% | inhibition [6] 0.35% | RAM network inhibition [7] 8.21%

O=C1c2ccccc2C(=O)N1Cc1nc2ccccc2c(=O)n1CCCn1ccnc1
inactive: growth inhibition [1] -3.57% | growth inhibition [2] 0.74% | viability increase [3] -1.98% | viability [4] 96.3% | viability [5] 101% | inhibition [6] 0.915% | RAM network inhibition [7] 4.3%

C=C1CC2C=C(NC(C)=O)CC(C1)C2 (configuration not stated)
inactive: growth inhibition [1] -18.7% | growth inhibition [2] -12.7% | viability increase [3] -0.27% | viability [4] 98.6% | viability [5] 95.6% | inhibition [6] 1.1% | RAM network inhibition [7] 4.47%

O=C(CN(C1CCCCC1)S(=O)(=O)c1ccc(F)cc1)NCCCO
inactive: growth inhibition [1] -6.21% | growth inhibition [2] 2.23% | viability increase [3] -0.51% | viability [4] 103% | viability [5] 98.1% | inhibition [6] 1.75% | RAM network inhibition [7] 1.27%

CCNc1nc(C)nc2c1oc1ccccc12
inactive: growth inhibition [1] -8.28% | growth inhibition [2] -30.6% | viability increase [3] 0.92% | viability [4] 101% | viability [5] 89.5% | inhibition [6] 1.81% | RAM network inhibition [7] 3.64%

COc1cc(C(=O)NCc2ccco2)c(Br)c(OC)c1OC
inactive: growth inhibition [1] -1.05% | growth inhibition [2] -12.5% | viability increase [3] -4.68% | viability [4] 98.3% | viability [5] 96% | inhibition [6] 0.865% | RAM network inhibition [7] -0.16%

CC(N=C1NS(=O)(=O)c2ccccc21)c1ccccc1 (configuration not stated)
inactive: growth inhibition [1] 0.11% | growth inhibition [2] 1.27% | viability increase [3] 0.15% | viability [4] 103% | viability [5] 96.2% | inhibition [6] -0.16% | RAM network inhibition [7] 5.97%

Cn1c(=O)oc2cc(S(=O)(=O)NCCCN3CCCC3=O)ccc21
inactive: growth inhibition [1] -7.4% | growth inhibition [2] -6.43% | viability increase [3] -2.65% | viability [4] 99% | viability [5] 98.7% | inhibition [6] 0.615% | RAM network inhibition [7] 0.74%

O=C1CC(c2ccccc2)C(C(=O)Nc2ccccc2F)N1 (configuration not stated)
inactive: growth inhibition [1] -17.2% | growth inhibition [2] 2% | viability increase [3] -0.74% | viability [4] 104% | viability [5] 99.3% | inhibition [6] 0.81% | RAM network inhibition [7] 4.18%

COc1cc2c(cc1OC)C(c1ccco1)CC(=O)N2 (configuration not stated)
inactive: growth inhibition [1] -6.61% | growth inhibition [2] -1.62% | viability increase [3] -2.43% | viability [4] 101% | viability [5] 101% | inhibition [6] 1.06% | RAM network inhibition [7] 3.34%

CC1CCCN(c2nc3c(c(=O)[nH]c(=O)n3C)n2CCSc2ncccn2)C1 (configuration not stated)
inactive: growth inhibition [1] -2.51% | growth inhibition [2] 2.04% | viability increase [3] -3.17% | viability [4] 97% | viability [5] 96.8% | inhibition [6] 1.14% | RAM network inhibition [7] 2.7%

CC1(C)Oc2ccc3ccc(=O)oc3c2/C(=C/Nc2ccccn2)C1=O
inactive: growth inhibition [1] -22.4% | growth inhibition [2] -16% | viability increase [3] -1.39% | viability [4] 95% | viability [5] 93.3% | inhibition [6] 4.12% | RAM network inhibition [7] 6.38%

COc1ccc(OC)c(CCNC(=O)CN2C(=O)CC(C)(C)S(=O)(=O)c3ccccc32)c1
inactive: growth inhibition [1] -4.35% | growth inhibition [2] -14.1% | viability increase [3] -2.6% | viability [4] 101% | viability [5] 92.3% | inhibition [6] -0.045% | RAM network inhibition [7] 2.76%

CC(C)Sc1nc2c(c(=O)n1C)SC(C)C2 (configuration not stated)
inactive: growth inhibition [1] -7.53% | growth inhibition [2] 2.86% | viability increase [3] -1.28% | viability [4] 106% | viability [5] 99.5% | inhibition [6] 1.61% | RAM network inhibition [7] 5.77%

CC(=O)Nc1ccc(C2Nc3ccccc3C(=O)N2C2CCCCC2)cc1 (configuration not stated)
inactive: growth inhibition [1] -5.95% | growth inhibition [2] -9.11% | viability increase [3] -1.42% | viability [4] 94.9% | viability [5] 93.6% | inhibition [6] 2.73% | RAM network inhibition [7] -0.56%

COc1ccc(N(CC(=O)NCc2cccs2)S(=O)(=O)c2cccnc2)cc1
inactive: growth inhibition [1] 5.41% | growth inhibition [2] 4.48% | viability increase [3] -0.05% | viability [4] 107% | viability [5] 106% | inhibition [6] 0.045% | RAM network inhibition [7] 7.1%

COc1ccccc1OCC(=O)Nc1ccc(S(=O)(=O)NC(C)=O)cc1
inactive: growth inhibition [1] -17% | growth inhibition [2] -5.72% | viability increase [3] 1.56% | viability [4] 89.2% | viability [5] 103% | inhibition [6] 0.645% | RAM network inhibition [7] 2.08%

CC(=O)NCC(=O)N(c1ccccc1)C1(C(=O)NC2CCCCC2)CCCCC1
inactive: growth inhibition [1] -3.84% | growth inhibition [2] 6.72% | viability increase [3] -2.01% | viability [4] 103% | viability [5] 98.3% | inhibition [6] 0.165% | RAM network inhibition [7] -0.7%

O=C(COC(=O)C1(c2ccccc2F)CCCC1)N1CCN(C(=O)c2ccco2)CC1
inactive: growth inhibition [1] -13.4% | growth inhibition [2] -13.8% | viability increase [3] -2.48% | viability [4] 87.3% | viability [5] 95.4% | inhibition [6] 0.995% | RAM network inhibition [7] 1.19%

CCOc1ccccc1NC(=O)C1CCN(S(=O)(=O)c2ccc(OC)c(OC)c2)CC1
inactive: growth inhibition [1] -4.97% | growth inhibition [2] -2.79% | viability increase [3] -2.46% | viability [4] 95% | viability [5] 98.1% | inhibition [6] 0.085% | RAM network inhibition [7] 0.83%

CCOC(=O)CSc1n[nH]c(-c2ccco2)n1
inactive: growth inhibition [1] -16.1% | growth inhibition [2] -17% | viability increase [3] -1.01% | viability [4] 93.8% | viability [5] 102% | inhibition [6] 0.85% | RAM network inhibition [7] 4.21%

COc1ccc(C2CC(c3ccccc3C)n3nc(N)nc3N2)cc1 (configuration not stated)
inactive: growth inhibition [1] 1.94% | growth inhibition [2] 17.8% | viability increase [3] 0.56% | viability [4] 96.1% | viability [5] 87.6% | inhibition [6] 2.3% | RAM network inhibition [7] 1.89%

Cc1noc(C(=O)N2CCN(c3ccc(F)cc3)CC2)c1Cl
inactive: growth inhibition [1] -12.6% | growth inhibition [2] -16.4% | viability increase [3] 1.26% | viability [4] 105% | viability [5] 101% | inhibition [6] 2.11% | RAM network inhibition [7] 9.11%

CCc1ccccc1NC(=O)c1cc2sccc2n1C
inactive: growth inhibition [1] -8.19% | growth inhibition [2] 0.86% | viability increase [3] 1.11% | viability [4] 90.4% | viability [5] 80.3% | inhibition [6] 0.28% | RAM network inhibition [7] 4.98%
